{
  "source": "ChEMBL document CHEMBL1671657",
  "about": "“MurF inhibitors with antibacterial activity: effect on muropeptide levels” (Antimicrob Agents Chemother, 2009)",
  "key": {"[1]": {"test_system": "Escherichia coli", "assay": "Inhibition of LPS-deficient Escherichia coli OC2530 MurF assessed as UDP-MurNAc-pentapeptide product level at 2 times MIC by HPLC (reference value: 1 mAU)"}, "[2]": {"test_system": "Staphylococcus aureus", "assay": "Antimicrobial activity against methicillin-resistant Staphylococcus aureus OC2878 by broth microdilution method", "type": "functional", "summary_of_the_method": "(§1)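 CLSI broth microdilution MIC; strains from the sponsor's in-house collection.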"}, "[3]": {"test_system": "Enterococcus faecium", "assay": "Antimicrobial activity against Enterococcus faecium OC3312 by broth microdilution method", "type": "functional", "summary_of_the_method": "(§2)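 MICs by CLSI broth microdilution. Where polymyxin B nonapeptide was included, it was present at 2 μg/ml alongside the test compound.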"}, "[4]": {"test_system": "Escherichia coli", "assay": "Antimicrobial activity against Escherichia coli OC2605 by broth microdilution method", "type": "functional", "summary_of_the_method": "as §1"}, "[5]": {"test_system": "Staphylococcus aureus", "assay": "Antimicrobial activity against Staphylococcus aureus ATCC 29213 by broth microdilution method", "type": "functional", "summary_of_the_method": "as §2"}, "[6]": {"test_system": "Escherichia coli", "assay": "Inhibition of LPS-deficient Escherichia coli OC2530 MurF harboring pASK plasmid assessed as UDP-MurNAc-pentapeptide product level at 2 times MIC by HPLC (Rvb =880 +/- 17 mAU)", "summary_of_the_method": "(§3)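 Compound added at 2× MIC from 500× stock (DMSO control). After 30 min, muropeptides extracted and quantified by HPLC peak area (mAU); representative of two independent experiments.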"}, "[7]": {"test_system": "Escherichia coli", "assay": "Inhibition of LPS-deficient Escherichia coli OC2530 MurF harboring pMurF plasmid assessed as UDP-MurNAc-tripeptide substrate level at 2 times MIC by HPLC (reference value: 220 +/- 65 mAU)", "summary_of_the_method": "as §3"}, "[8]": {"test_system": "Escherichia coli", "assay": "Inhibition of LPS-deficient Escherichia coli OC2530 MurF harboring pASK plasmid assessed as UDP-MurNAc-tripeptide substrate level at 2 times MIC by HPLC (reference value: 63 +/- 4 mAU)", "summary_of_the_method": "as §3"}, "[9]": {"test_system": "Staphylococcus aureus", "assay": "Inhibition of Staphylococcus aureus ATCC 29213 MurF assessed as UDP-MurNAc-pentapeptide product level at 2 times MIC by HPLC (reference value: 1 mAU)", "summary_of_the_method": "(§4)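 After 30 min, muropeptides were extracted and quantified by HPLC peak area, normalized to the control. The HPLC detection limit was 12 mAU. Results are representative of two independent experiments.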"}, "[10]": {"test_system": "Escherichia coli", "assay": "Antimicrobial activity against LPS-deffective Escherichia coli OC2530 harboring pASK plasmid by broth microdilution method in presence of chloramphenicol", "type": "functional", "summary_of_the_method": "(§5)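 CLSI broth microdilution MIC for OC2530 carrying plasmid (empty pASK or pMurF). Medium contained chloramphenicol 3 μg/ml to keep the plasmid and AHT 100 ng/ml to induce MurF expression.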"}, "[11]": {"test_system": "Escherichia coli", "assay": "Antimicrobial activity against Escherichia coli OC9040 by broth microdilution method", "type": "functional", "summary_of_the_method": "as §2"}, "[12]": {"test_system": "Staphylococcus aureus", "assay": "Antimicrobial activity against Staphylococcus aureus OC4172 by broth microdilution method", "type": "functional", "summary_of_the_method": "as §2"}, "[13]": {"test_system": "Escherichia coli", "assay": "Bactericidal activity against LPS-deffective Escherichia coli OC2530 at 2 times MIC by CFU quantitation"}, "[14]": {"test_system": "Staphylococcus aureus", "assay": "Inhibition of Staphylococcus aureus ATCC 29213 MurF assessed as UDP-MurNAc-tripeptide substrate level at 2 times MIC by HPLC (reference value: 1 mAU)", "summary_of_the_method": "as §4"}, "[15]": {"test_system": "Staphylococcus aureus", "assay": "Bacteriostatic activity against Staphylococcus aureus ATCC 29213 at 2 times MIC", "type": "functional, organism-based"}, "[16]": {"test_system": "Enterococcus faecalis", "assay": "Antimicrobial activity against Enterococcus faecalis ATCC 29212 by broth microdilution method", "type": "functional", "summary_of_the_method": "as §2"}, "[17]": {"test_system": "Escherichia coli", "assay": "Antimicrobial activity against LPS-deffective Escherichia coli OC2530 harboring pMurF plasmid by broth microdilution method in presence of chloramphenicol", "type": "functional", "summary_of_the_method": "as §5"}, "[18]": {"test_system": "Escherichia coli", "assay": "Antimicrobial activity against Escherichia coli ATCC 25922 by broth microdilution method", "type": "functional", "summary_of_the_method": "as §2"}, "[19]": {"test_system": "Escherichia coli", "assay": "Antimicrobial activity against LPS-deffective Escherichia coli OC2530 by broth microdilution method", "type": "functional", "summary_of_the_method": "as §2"}, "[20]": {"test_system": "Escherichia coli", "assay": "Antimicrobial activity against LPS-deffective Escherichia coli OC2530 assessed as cell aggregation at 0.5 times MIC by light microscopy relative to untreated control", "type": "functional, organism-based", "summary_of_the_method": "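Cells were fixed on a glass slide under a coverslip and viewed by light microscopy at ×100/×1.25 oil immersion. Representative images were taken.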"}, "[21]": {"test_system": "Escherichia coli", "assay": "Inhibition of LPS-deficient Escherichia coli OC2530 MurF harboring pMurF plasmid assessed as UDP-MurNAc-pentapeptide product level at 2 times MIC by HPLC (reference value: 2674 +/- 696 mAU)", "summary_of_the_method": "as §3"}, "[22]": {"test_system": "Escherichia coli", "assay": "Inhibition of LPS-deficient Escherichia coli OC2530 MurF assessed as UDP-MurNAc-tripeptide substrate level at 2 times MIC by HPLC (reference value: 1 mAU)"}, "[23]": {"test_system": "Staphylococcus aureus", "assay": "Antimicrobial activity against methicillin-resistant Staphylococcus aureus OC3726 by broth microdilution method", "type": "functional", "summary_of_the_method": "as §1"}},
  "note": "Active and inactive are the calls of the source. The calls are words filed in the database; no cut-off is given here.",
  "data": [
    {"smiles": "N[C@@H]1CONC1=O", "note": "[CYCLOSERINE]", "values": [
      {"measurement": "Activity (fold of control)", "setting": "[1]", "result": 0.12},
      {"measurement": "MIC", "setting": "[2]", "result": 64, "unit": "µg/mL"},
      {"measurement": "MIC", "setting": "[3]", "result": 64, "unit": "µg/mL"},
      {"measurement": "MIC", "setting": "[4]", "result": 16, "unit": "µg/mL"},
      {"measurement": "MIC", "setting": "[5]", "result": 32, "unit": "µg/mL"},
      {"measurement": "Activity", "setting": "[6]", "result": 146, "unit": "mAU"},
      {"measurement": "Activity", "setting": "[7]", "result": 5090, "unit": "mAU"},
      {"measurement": "Activity", "setting": "[8]", "result": 2260, "unit": "mAU"},
      {"measurement": "Activity (fold of control)", "setting": "[9]", "result": 0.33},
      {"measurement": "MIC", "setting": "[10]", "result": 64, "unit": "µg/mL"},
      {"measurement": "MIC", "setting": "[11]", "result": 32, "unit": "µg/mL"},
      {"measurement": "MIC", "setting": "[12]", "result": 32, "unit": "µg/mL"},
      {"measurement": "Activity", "setting": "[13]", "result": "Active"},
      {"measurement": "Activity (fold of control)", "setting": "[14]", "result": "> 100"},
      {"measurement": "Activity", "setting": "[15]", "result": "Active"},
      {"measurement": "MIC", "setting": "[16]", "result": 128, "unit": "µg/mL"},
      {"measurement": "MIC", "setting": "[17]", "result": 64, "unit": "µg/mL"},
      {"measurement": "MIC", "setting": "[18]", "result": 32, "unit": "µg/mL"},
      {"measurement": "MIC", "setting": "[19]", "result": 64, "unit": "µg/mL"},
      {"measurement": "Activity", "setting": "[20]", "result": "Active"},
      {"measurement": "Activity", "setting": "[21]", "result": 181, "unit": "mAU"},
      {"measurement": "Activity (fold of control)", "setting": "[22]", "result": 30},
      {"measurement": "MIC", "setting": "[23]", "result": 32, "unit": "µg/mL"}
    ]}
  ]
}
